Source: ChEMBL document CHEMBL1130800, “Complexation of okadaic acid: a preliminary study” (1998)

Legend:
Type in all cases: functional
Rattus norvegicus [1] = species: Rattus norvegicus; test: Decrease in tone in estrogen-primed rat uterus at 20 uM in Ca+2-free solution
Method in brief: (§1)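 Uterine strips from estradiol benzoate-primed (100 μg Kg⁻¹ ip, 24 h) virgin female Wistar rats, 200-250 g, in Sund's PSS (Ca²⁺-free, Na⁺/Ca²⁺-free, or K⁺/Ca²⁺-free with KCl omitted), 32°C, 95% O₂/5% CO₂, 0.5 g resting force. One 20 μM application per strip. Isometric tension decline measured at 120 min, as % of the agent's maximal tension increase. Mean ± s.e.m.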

Rattus norvegicus [2] = species: Rattus norvegicus; test: Emax value in estrogen-primed rat uterus at 20 uM in Ca+2-free K+free solution
Method in brief: (§2)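 Strips from oestrogen-primed Wistar rat uterus, 0.5 g resting force, in Sund's PSS variants (Ca²⁺-free; Na⁺- and Ca²⁺-free; K⁺- and Ca²⁺-free) at 32°C. A single 20 μM addition per strip. Maximal isometric contraction expressed as % of the maximal tension evoked by ACh 1 mM in the same strip. Mean ± s.e.m.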

Rattus norvegicus [3] = species: Rattus norvegicus; test: Time to peak tension(min) in estrogen-primed rat uterus at 20 uM in Ca+2-free solution
Method in brief: (§3)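 Isometric recording at 32°C of uterine strips from estrogen-primed (100 μg Kg⁻¹ ip estradiol benzoate, 24 h prior) female Wistar rats, in Ca²⁺-free, Na⁺/Ca²⁺-free or K⁺/Ca²⁺-free Sund's PSS. Each strip received one 20 μM application. Time to peak tension (min) measured from the onset of the tension increase. Mean ± s.e.m.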

Rattus norvegicus [4] = species: Rattus norvegicus; test: Duration of plateau(min) in estrogen-primed rat uterus at 20 uM in [Ca2+] free K+free solution
Method in brief: (§4)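 Estrus-confirmed, oestrogen-primed rat uterine longitudinal strips in Ca²⁺-free, Na⁺/Ca²⁺-free or K⁺/Ca²⁺-free Sund's PSS at 32°C, gassed 95% O₂/5% CO₂. Strips equilibrated 45 min, then given repeated ACh 1 mM until responses were reproducible. A single 20 μM dose per strip. Contraction plateau duration (min) taken from isometric recordings. Mean ± s.e.m.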

Rattus norvegicus [5] = species: Rattus norvegicus; test: Time to peak tension(min) in estrogen-primed rat uterus at 20 uM in [Ca2+] free K+free solution; method in brief: as §3
Rattus norvegicus [6] = species: Rattus norvegicus; test: Emax value in estrogen-primed rat uterus at 20 uM in [Ca2+] free Na+free solution; method in brief: as §2
Rattus norvegicus [7] = species: Rattus norvegicus; test: Decrease in tone in estrogen-primed rat uterus at 20 uM in [Ca2+] free Na+free solution; method in brief: as §1
Rattus norvegicus [8] = species: Rattus norvegicus; test: Duration of plateau(min) in estrogen-primed rat uterus at 20 uM in [Ca2+] free Na+free solution; method in brief: as §4
Rattus norvegicus [9] = species: Rattus norvegicus; test: Emax value in estrogen-primed rat uterus at 20 uM in Ca+2-free solution; method in brief: as §2
Rattus norvegicus [10] = species: Rattus norvegicus; test: Time to peak tension(min) in estrogen-primed rat uterus at 20 uM in [Ca2+] free Na+free solution; method in brief: as §3
Rattus norvegicus [11] = species: Rattus norvegicus; test: Duration of plateau(min) in estrogen-primed rat uterus at 20 uM in Ca+2-free solution; method in brief: as §4
Rattus norvegicus [12] = species: Rattus norvegicus; test: Decrease in tone in estrogen-primed rat uterus at 20 uM in [Ca2+] free K+free solution; method in brief: as §1

C=C1[C@@H](O)[C@@H]2O[C@@]3(CCC2O[C@@H]1[C@@H](O)C[C@H](C)C1O[C@@]2(CCCCO2)CC[C@H]1C)CC[C@H](/C=C/[C@@H](C)[C@@H]1CC(C)=C[C@@]2(O[C@H](C[C@@](C)(O)C(=O)O)CC[C@H]2O)O1)O3 (some centres undefined)
Decrease in tone (Rattus norvegicus [1]): 92.8
Emax (Rattus norvegicus [2]): 135.2
Time to peak tension (Rattus norvegicus [3]): 23 min
Duration of plateau (Rattus norvegicus [4]): 2.9 min
Time to peak tension (Rattus norvegicus [5]): 20.7 min
Emax (Rattus norvegicus [6]): 186.5
Decrease in tone (Rattus norvegicus [7]): 93.3
Duration of plateau (Rattus norvegicus [8]): 4.2 min
Emax (Rattus norvegicus [9]): 101.7
Time to peak tension (Rattus norvegicus [10]): 30.3 min
Duration of plateau (Rattus norvegicus [11]): 3.7 min
Decrease in tone (Rattus norvegicus [12]): 98

C=C1[C@@H](O)[C@@H]2O[C@]3(CC[C@H](/C=C/[C@@H](C)[C@@H]4CC(C)=C[C@@]5(O[C@H](C[C@@](C)(O)C(=O)O)CC[C@H]5O)O4)O3)CC[C@H]2O[C@@H]1[C@@H](O)C[C@H](C)[C@H]1O[C@@]2(CCCCO2)CC[C@H]1C [OKADAIC ACID]
Decrease in tone (Rattus norvegicus [1]): 85.7
Emax (Rattus norvegicus [2]): 6.2
Time to peak tension (Rattus norvegicus [3]): 27.2 min
Duration of plateau (Rattus norvegicus [4]): 12.8 min
Time to peak tension (Rattus norvegicus [5]): 28.5 min
Emax (Rattus norvegicus [6]): 150.8
Decrease in tone (Rattus norvegicus [7]): 94.8
Duration of plateau (Rattus norvegicus [8]): 3.8 min
Emax (Rattus norvegicus [9]): 107.9
Time to peak tension (Rattus norvegicus [10]): 25.1 min
Duration of plateau (Rattus norvegicus [11]): 2.1 min
Decrease in tone (Rattus norvegicus [12]): 58.1
